Results on 4 compounds are retold here after ChEMBL document CHEMBL3352137, “Modification on ursodeoxycholic acid (UDCA) scaffold. discovery of bile acid derivatives as selective agonists of cell-surface G-protein coupled bile acid receptor 1 (GP-BAR1)” (J Med Chem, 2014).

The source made the active and inactive calls. No cut-off for these calls is given here.

The subject of series [1] is Mus musculus. Kind of series: Increase in plasma tauro-muricholic acid level in CD1 mouse model of ANIT-induced cholestasis at 16 mg/kg, po.
Series [2] deals with Mus musculus. Kind of series: Induction of FXR-mediated BSEP mRNA expression in CD1 mouse liver at 64 mg/kg, po measured 3 to 24 hrs post dose by real-time PCR method. It is filed as functional, organism-based. Set-up: dose 64 mg/kg. The procedure, abridged:
(§1)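 Male CD1 mice (n = 3, 4) received a single oral dose of 64 mg/kg. Liver and ileum were collected at 6 or 24 h (3, 6 and 24 h also stated). Target mRNA was measured by SYBR real-time PCR (0.2 μM primers, 10 ng template, 40 cycles of 95 °C 20 s / 60 °C 30 s), with all reactions in triplicate. Comparison was versus control mice.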
On the technique in general: In qPCR the cycle at which signal appears reflects the starting amount.

Series [3] deals with Mus musculus. Kind of series: Increase in plasma bile acid level in CD1 mouse model of ANIT-induced cholestasis at 16 mg/kg, po.
Series [4] deals with Mus musculus. Kind of series: Induction of FXR-mediated OST mRNA expression in CD1 mouse liver at 64 mg/kg, po measured 3 to 24 hrs post dose by real-time PCR method. In kind it is functional, organism-based. Set-up: dose 64 mg/kg. The procedure, abridged:
as §1

Series [5] has as its system Mus musculus. Kind of series: Increase in plasma tauro-cholic acid level in CD1 mouse model of ANIT-induced cholestasis at 16 mg/kg, po.
In series [6] the target is T1, G-protein coupled bile acid receptor 1 (Homo sapiens, UniProt Q8TDU6).
T1 sequence (Q8TDU6 whole entry): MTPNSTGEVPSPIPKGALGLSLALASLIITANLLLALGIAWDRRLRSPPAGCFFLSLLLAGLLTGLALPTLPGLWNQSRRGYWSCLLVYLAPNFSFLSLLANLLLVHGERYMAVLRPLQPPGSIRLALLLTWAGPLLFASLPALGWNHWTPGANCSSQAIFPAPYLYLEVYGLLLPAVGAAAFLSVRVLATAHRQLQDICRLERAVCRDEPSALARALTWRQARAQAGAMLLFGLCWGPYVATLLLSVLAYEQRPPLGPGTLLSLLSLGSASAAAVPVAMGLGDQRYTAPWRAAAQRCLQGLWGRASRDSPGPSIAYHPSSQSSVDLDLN
Kind of series: (§2) Agonist activity at human GPBAR1 expressed in HEK293T cells assessed as stimulation of cAMP response element-mediated receptor transactivation by luciferase reporter gene assay. In kind it is functional, cell-based, HEK-293T. The method, boiled down:
(§3)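 HEK-293T cells were cotransfected with a CRE-driven luc2P reporter (pGL4.29), pCMVSPORT6-human GP-BAR1 and a Renilla vector. 24 h after transfection they were stimulated for 18 h (10 μM single point; 0.1, 1 and 10 μM for EC50). Lysates were read for luciferase as a measure of intracellular cAMP rise, with TLCA 10 μM as reference. Data are mean ± standard error of at least three determinations in duplicate.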
For orientation: A reporter such as luciferase makes a cellular process visible.

Series [7] deals with T2, G-protein coupled bile acid receptor 1 (Homo sapiens) (UniProt Q8TDU6).
T2 sequence (whole entry): T1 sequence (Q8TDU6 whole entry)
The series is described as §2. In kind it is functional, cell-based. Particulars: HEK-293T. The method, boiled down: as §3

In series [8] the test system is Mus musculus. Kind of series: Induction of GPBAR1-mediated pro-glucagon-1 mRNA expression in CD1 mouse intestine at 64 mg/kg, po measured 6 hrs post dose by real-time PCR method. It is filed as functional. The procedure, abridged:
as §1

The test system of series [9] is Mus musculus. Kind of series: Effect on plasma bile acid level in CD1 mouse model of ANIT-induced cholestasis at 64 mg/kg, po. In kind it is functional, organism-based. Also on record: dose 64 mg/kg.
For series [10], the system named is Mus musculus. Kind of series: Effect on body weight loss in CD1 mouse model of ANIT-induced cholestasis at 64 mg/kg, po. It is filed as functional, organism-based. Also on record: dose 64 mg/kg.
Series [11] concerns Mus musculus. Kind of series: Induction of FXR-mediated OST mRNA expression in CD1 mouse liver at 64 mg/kg, po measured 24 hrs post dose by real-time PCR method. Set-up: dose 64 mg/kg. In kind it is functional, organism-based. The procedure, abridged: as §1
Series [12] relates to Mus musculus. Kind of series: Induction of FXR-mediated BSEP mRNA expression in CD1 mouse liver at 64 mg/kg, po measured 24 hrs post dose by real-time PCR method. It is filed as functional, organism-based. Set-up: dose 64 mg/kg. The procedure, abridged: as §1
The subject of the next series is HEK-293T. Kind of series: Toxicity against HEK293T cells at 50 uM. It is filed as cell-based. The conditions noted are these: human.
Series [13] deals with T3, Bile acid receptor (Homo sapiens) (UniProt Q96RI1).
T3 sequence (whole entry): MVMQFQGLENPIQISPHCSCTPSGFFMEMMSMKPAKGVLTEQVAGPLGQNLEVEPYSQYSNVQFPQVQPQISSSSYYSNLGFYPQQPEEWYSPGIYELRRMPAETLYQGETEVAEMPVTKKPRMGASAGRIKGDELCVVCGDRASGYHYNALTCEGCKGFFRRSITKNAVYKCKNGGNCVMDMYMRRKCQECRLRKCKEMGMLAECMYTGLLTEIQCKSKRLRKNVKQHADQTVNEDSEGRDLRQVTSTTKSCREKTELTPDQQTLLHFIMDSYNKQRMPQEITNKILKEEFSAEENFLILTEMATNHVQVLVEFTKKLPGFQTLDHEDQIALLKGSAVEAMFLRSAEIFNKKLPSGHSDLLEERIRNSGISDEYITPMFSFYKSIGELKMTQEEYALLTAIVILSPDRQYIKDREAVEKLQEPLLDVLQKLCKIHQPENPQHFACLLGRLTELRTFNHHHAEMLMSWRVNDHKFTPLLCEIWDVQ
Kind of series: Agonist activity at FXR (unknown origin) expressed in human HepG2 cells assessed as stimulation of FXR response element IR1-mediated receptor transactivation at 50 uM in presence of CDCA by luciferase reporter gene assay. It is filed as cell-based. The method, boiled down: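 HepG2 cells were cotransfected with pSG5-FXR, pSG5-RXR, the IR1-containing p(hsp27)-TK-LUC reporter and a Renilla vector (pGL4.70). 24 h after transfection they were stimulated for 18 h with 10 μM CDCA plus 50 μM compound. Lysates were read for luciferase. Data are the RLU/RRU ratio, mean ± standard error, compared with CDCA and untreated cells.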

One may read the EC50 as the concentration at which the effect is half-maximal. Consider `C[C@H](CCCCC(=O)O)[C@H]1CC[C@H]2[C@@H]3[C@@H](O)C[C@@H]4C[C@H](O)CC[C@]4(C)[C@H]3CC[C@]12C`, for which the result in the series with Mus musculus [1], in the series on Mus musculus [3] and with Mus musculus [5] was Active. Moreover, the outcome with Mus musculus [2] and with Mus musculus [4] was inactive. Moreover, the half-maximal effective concentration (EC50) in series [6] came out at 17.2 µM. Further, the Activity result in series [7] was “Dose-dependent effect”. Further, the “fold change (FC)” value with Mus musculus [8] turned out to be 2.

For the compound `C[C@H](CCC(=O)O)[C@H]1CC[C@H]2[C@@H]3[C@@H](O)C[C@@H]4C[C@H](O)CC[C@]4(C)[C@H]3CC[C@]12C`, the result in the series on Mus musculus [9] and in the series with Mus musculus [10] was inactive. The outcome with Mus musculus [11] and with Mus musculus [12] was Active.

Consider `C[C@H](CCCCC(=O)O)[C@H]1CC[C@H]2[C@@H]3[C@H](O)C[C@@H]4C[C@H](O)CC[C@]4(C)[C@H]3CC[C@]12C`, for which the Activity result in the series with HEK-293T is “Toxic”. Further, in series [13], the outcome was Active.

Regarding `C[C@H](CCO)[C@H]1CC[C@H]2[C@@H]3[C@@H](O)C[C@@H]4C[C@H](O)CC[C@]4(C)[C@H]3CC[C@]12C`, in series [6], the EC50 stood at 24.4 µM. Also, in [7], the Activity result is “Dose-dependent effect”.
